For data set [1], the target named is T1, Cytochrome P450 1A2 (Homo sapiens, UniProt P05177).
T1 sequence (P05177 whole entry): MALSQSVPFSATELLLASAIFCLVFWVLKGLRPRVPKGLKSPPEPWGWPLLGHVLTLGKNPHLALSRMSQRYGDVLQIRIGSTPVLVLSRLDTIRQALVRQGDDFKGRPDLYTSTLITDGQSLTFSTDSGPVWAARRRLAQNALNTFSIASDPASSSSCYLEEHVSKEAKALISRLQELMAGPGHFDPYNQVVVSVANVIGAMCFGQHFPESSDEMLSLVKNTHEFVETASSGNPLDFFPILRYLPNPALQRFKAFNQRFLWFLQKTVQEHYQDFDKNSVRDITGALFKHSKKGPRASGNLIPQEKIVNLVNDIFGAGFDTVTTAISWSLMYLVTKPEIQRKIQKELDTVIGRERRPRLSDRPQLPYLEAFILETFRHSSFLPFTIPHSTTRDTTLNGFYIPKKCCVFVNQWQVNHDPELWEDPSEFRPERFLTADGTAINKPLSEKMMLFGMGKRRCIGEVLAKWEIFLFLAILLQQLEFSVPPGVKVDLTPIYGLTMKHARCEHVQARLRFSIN
Nature of the data set: Inhibition of CYP1A2 (unknown origin). It counts as ADME.

Data set [2] deals with Cytochrome P450 2D6 (Homo sapiens, UniProt P10635). Nature of the data set: Inhibition of CYP2D6 (unknown origin). It counts as ADME.
Cytochrome P450 2D6, sequence (P10635 whole entry): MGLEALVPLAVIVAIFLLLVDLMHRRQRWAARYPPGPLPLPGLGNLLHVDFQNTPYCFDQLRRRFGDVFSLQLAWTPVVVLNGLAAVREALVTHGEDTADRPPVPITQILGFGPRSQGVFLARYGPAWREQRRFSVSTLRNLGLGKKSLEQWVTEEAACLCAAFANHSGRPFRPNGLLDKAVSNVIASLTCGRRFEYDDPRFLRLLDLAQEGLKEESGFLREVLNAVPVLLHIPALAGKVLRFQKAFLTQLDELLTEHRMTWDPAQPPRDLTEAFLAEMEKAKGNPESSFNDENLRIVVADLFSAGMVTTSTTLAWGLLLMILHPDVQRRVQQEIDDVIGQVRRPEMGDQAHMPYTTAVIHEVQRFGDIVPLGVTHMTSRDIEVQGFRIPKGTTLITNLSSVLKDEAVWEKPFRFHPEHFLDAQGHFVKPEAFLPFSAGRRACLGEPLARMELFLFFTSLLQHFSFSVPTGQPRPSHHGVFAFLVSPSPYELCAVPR
The species named for data set [3] is Homo sapiens. Briefly: Selectivity ratio of Ki for displacement of [3H]-HEMADO from human A3 receptor expressed in HEK293 cell membranes to Ki for displacement of [3H]ZM241385 from human A2A receptor expressed in HEK293 cell membranes. In short, it runs like this:
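Radioligand binding used membranes from HEK-293 cells overexpressing each human adenosine receptor isoform. Points were run in triplicate, and 8-concentration IC50 curves were plotted to give Ki. The selectivity value is the Ki at the off-target isoform divided by the Ki at hA2A.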

Data set [4] is described as follows: AUC (0 to t) in Wistar rat at 10 mg/kg, po administered via gavage by LC-MS/MS analysis. The class given is ADME, organism-based. The following applies: in vivo.
Data set [5] can be described thus: Protein binding in rat plasma. The following applies: read-out: PPB (converted). It counts as ADME, cell-free.
A short description of data set [6]: Systemic clearance in Wistar rat at 3 mg/kg, iv by LC-MS/MS analysis. As to conditions: in vivo. The class given is ADME, organism-based. An outline of the steps:
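Male Wistar rats, n = 4; iv dose 3 mg/kg in 10% NMP, 10% Cremophor EL, acetate buffer pH 4.2 q.s.; values are means.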

A short description of data set [7]: Oral bioavailability in Wistar rat at 10 mg/kg administered via gavage by LC-MS/MS analysis. It counts as ADME, organism-based. The following applies: in vivo. In short, it runs like this:
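Male Wistar rats, n = 4; oral dose 10 mg/kg as suspension in 1% Tween 80 with 0.5% w/v NaCMC; values are means.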

A short description of data set [8]: Solubility of the compound at pH 2. As to conditions: buffer. The class given is physicochemical.

Results on one compound are retold here after ChEMBL document CHEMBL4190330, “Discovery of Potent and Selective A2A Antagonists with Efficacy in Animal Models of Parkinson's Disease and Depression” (ACS Med Chem Lett, 2017).

In the case of `COCCOc1ccc(N2CCN(CCn3c(=O)n(C)c4c3nc(N)n3nc(-c5nccs5)nc43)CC2)cc1F`, the IC50 in data set [1] and in data set [2] was over 10 µM in each case. Also, in data set [3], the Ratio Ki is over 3000. In data set [4], the AUC(0-t) stood at 2.2 µM·h. For the same compound, the fraction unbound in data set [5] is 0.18. Further, the clearance in data set [6] was determined as 45 mL/min/kg. In data set [7], this compound came in with a bioavailability of 32%. In addition, the solubility in data set [8] is over 2000 µM.
